In ChEMBL document CHEMBL1132168, “Cycloalkanecarboxylic esters derived from lysergol, dihydrolysergol-I, and elymoclavine as partial agonists and antagonists at rat 5-HT2A receptors: pharmacological evidence that the indolo[4,3-fg]quinoline system of the ergolines is responsible for high 5-HT2A receptor affinity” (J Med Chem, 1999):
“And” between values parts separate entries of the source, which are not always exact repeats. Equal entries are not always repeated.

Assays:
[1] = target: T1, 5-hydroxytryptamine receptor 2A (Rattus norvegicus, UniProt P14842); assay: Blocking 5-HT2A receptor-mediated contractions of rat tail artery; assay type: functional, tissue-based; conditions: read-out: pA2 (converted)
T1 sequence (P14842 whole entry): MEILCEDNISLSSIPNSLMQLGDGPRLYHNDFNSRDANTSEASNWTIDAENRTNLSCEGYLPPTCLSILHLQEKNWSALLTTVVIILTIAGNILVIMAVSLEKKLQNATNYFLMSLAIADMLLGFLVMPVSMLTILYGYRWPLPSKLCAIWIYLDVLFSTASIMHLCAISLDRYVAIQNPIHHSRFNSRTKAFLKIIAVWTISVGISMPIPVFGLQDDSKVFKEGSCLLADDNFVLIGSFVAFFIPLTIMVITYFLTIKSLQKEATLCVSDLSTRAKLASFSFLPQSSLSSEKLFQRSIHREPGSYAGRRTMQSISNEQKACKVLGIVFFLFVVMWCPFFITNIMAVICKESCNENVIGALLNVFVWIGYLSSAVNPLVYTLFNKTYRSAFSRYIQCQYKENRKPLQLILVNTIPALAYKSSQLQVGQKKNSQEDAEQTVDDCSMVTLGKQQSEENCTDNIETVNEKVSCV
Procedure, shortened: (§1)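 Endothelium-denuded rat ventral caudal artery segments (4–5 mm), isometric, resting force 5 mN. Segments were primed once with 5-HT 1 μM during 120 min equilibration. Prazosin 30 nM and cocaine 6 μM were present throughout. Two cumulative 5-HT curves were run 60 min apart, the second after 30–60 min with antagonist. pKP by Marano–Kaumann; pA2 by Schild or as apparent pA2. Mean ± SEM, n segments, ≥2 animals.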

[2] = Specificity towards 5-HT2A receptor to that of alpha-1 adrenoceptor.; assay type: functional
[3] = target: T2, Adrenergic receptor alpha-1 (Rattus norvegicus, UniProt P15823+P23944+P43140); assay: Ability to block alpha-1 adrenergic receptor-mediated contractions of rat aorta.; assay type: functional
T2 sequence (P15823 whole entry): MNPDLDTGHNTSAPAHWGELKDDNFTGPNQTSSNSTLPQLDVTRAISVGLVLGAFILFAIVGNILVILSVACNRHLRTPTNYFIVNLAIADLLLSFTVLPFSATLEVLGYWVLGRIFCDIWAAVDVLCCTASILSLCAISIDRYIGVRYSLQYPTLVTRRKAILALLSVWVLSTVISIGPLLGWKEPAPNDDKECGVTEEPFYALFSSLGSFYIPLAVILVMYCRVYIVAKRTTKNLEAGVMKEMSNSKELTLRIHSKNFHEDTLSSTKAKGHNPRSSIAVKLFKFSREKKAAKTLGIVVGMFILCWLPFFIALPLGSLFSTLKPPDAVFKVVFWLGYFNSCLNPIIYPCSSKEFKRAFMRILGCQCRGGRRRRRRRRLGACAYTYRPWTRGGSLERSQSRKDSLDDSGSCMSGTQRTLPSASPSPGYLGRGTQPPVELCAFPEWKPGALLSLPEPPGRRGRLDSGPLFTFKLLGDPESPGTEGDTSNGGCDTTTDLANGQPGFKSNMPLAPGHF
T2 sequence (P23944 whole entry): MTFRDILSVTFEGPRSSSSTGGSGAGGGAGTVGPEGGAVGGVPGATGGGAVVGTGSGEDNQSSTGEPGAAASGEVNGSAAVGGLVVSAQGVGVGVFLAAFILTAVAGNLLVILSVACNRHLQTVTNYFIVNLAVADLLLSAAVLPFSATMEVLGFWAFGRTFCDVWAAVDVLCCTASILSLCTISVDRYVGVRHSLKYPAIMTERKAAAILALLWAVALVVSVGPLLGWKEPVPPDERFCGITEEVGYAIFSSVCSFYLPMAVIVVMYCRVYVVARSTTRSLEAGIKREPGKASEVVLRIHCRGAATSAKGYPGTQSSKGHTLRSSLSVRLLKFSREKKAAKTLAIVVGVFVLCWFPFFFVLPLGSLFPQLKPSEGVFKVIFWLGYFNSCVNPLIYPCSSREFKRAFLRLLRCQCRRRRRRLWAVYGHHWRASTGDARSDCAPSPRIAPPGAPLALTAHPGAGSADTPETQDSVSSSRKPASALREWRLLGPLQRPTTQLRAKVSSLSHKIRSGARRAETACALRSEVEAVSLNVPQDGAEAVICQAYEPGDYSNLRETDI
T2 sequence (P43140 whole entry): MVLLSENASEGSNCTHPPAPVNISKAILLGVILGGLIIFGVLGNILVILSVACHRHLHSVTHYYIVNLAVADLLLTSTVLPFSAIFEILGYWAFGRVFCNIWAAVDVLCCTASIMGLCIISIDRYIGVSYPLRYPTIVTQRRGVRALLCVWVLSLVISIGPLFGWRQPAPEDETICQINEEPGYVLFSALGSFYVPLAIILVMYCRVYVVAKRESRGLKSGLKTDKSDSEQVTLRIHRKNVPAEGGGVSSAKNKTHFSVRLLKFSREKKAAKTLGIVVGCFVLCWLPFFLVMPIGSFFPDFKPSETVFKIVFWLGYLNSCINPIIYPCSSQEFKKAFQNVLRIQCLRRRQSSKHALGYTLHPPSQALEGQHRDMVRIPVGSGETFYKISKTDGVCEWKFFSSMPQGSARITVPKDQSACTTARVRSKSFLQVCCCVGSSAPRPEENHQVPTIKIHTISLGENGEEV
Procedure, shortened: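 Endothelium-denuded rat thoracic aorta rings (4–6 mm) in modified Krebs-Henseleit, 37 °C, 95% O2/5% CO2, with (R,S)-propranolol 1 μM. Resting force 20 mN. During 140 min equilibration, rings were stimulated twice with (R)-phenylephrine 100 nM. Two cumulative phenylephrine contraction curves were run, without and then with antagonist added 30 min before.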

[4] = target: 5-hydroxytryptamine receptor 2A (Rattus norvegicus) (UniProt P14842); assay: Effectiveness in blocking 5-HT2A receptor-mediated contractions of rat tail artery; assay type: functional, tissue-based; procedure, shortened: as §1
5-hydroxytryptamine receptor 2A (Rattus norvegicus), sequence (P14842 whole entry): as the sequence (P14842 whole entry) above

[5] = target: 5-hydroxytryptamine receptor 2A (Rattus norvegicus) (UniProt P14842); assay: Intrinsic activity towards 5-HT2A receptor of rat tail artery; assay type: functional, tissue-based
Procedure, shortened: (§2)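 Endothelium-denuded rat caudal artery segments, resting force 5 mN, with prazosin 30 nM and cocaine 6 μM present. Two cumulative curves were run on each segment 60 min apart: first 5-HT, then the test agonist. pKP was taken from a Kenakin plot of equieffective 5-HT and agonist concentrations. Mean ± SEM from n segments, ≥2 animals.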

[6] = target: 5-hydroxytryptamine receptor 2A (Rattus norvegicus) (UniProt P14842); assay: Relative potency towards 5-HT2A receptor of rat tail artery; assay type: functional, tissue-based; procedure, shortened: as §2
[7] = target: T1, 5-hydroxytryptamine receptor 2A; assay: Partial agonism at 5-HT2A receptor was evaluated in presence of ketanserin (3-10 nM) in isolated rat tail artery; assay type: functional, tissue-based; conditions: read-out: pA2 (converted)
Procedure, shortened: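 Rat caudal artery, endothelium removed, with prazosin 30 nM and cocaine 6 μM present. A 5-HT curve was followed after 60 min by a cumulative agonist curve, with ketanserin 3 nM added 30 min beforehand. The rightward shift was compared with that in control segments run without ketanserin.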

Structure (SMILES) | Kb [1] | Specificity [2] | pA2 [3] | pKp [4] | Intrinsic activity [5] | Relative potency [6] | Kb [7]
CC1=C[C@@H]2c3cccc4c3c(cn4C(C)C)C[C@H]2N(C)C1.O=C(O)/C=C\C(=O)O | 1.45 nM | 316 | 6.34 | – | – | – | –
CN1C[C@H](COC(=O)C2CCCC2)C[C@@H]2c3cccc4[nH]cc(c34)C[C@H]21.O=C(O)/C=C\C(=O)O | – | 35 | 5.95 | 7.5 | – | – | –
CO[C@H]1CC[C@H](C(=O)OCC2=C[C@@H]3c4cccc5c4c(cn5C(C)C)C[C@H]3N(C)C2)CC1.O=C(O)/C=C\C(=O)O | 7.41 nM | 2880 | 4.67 | – | – | – | –
CN1C[C@H](COC(=O)C2CC2)C=C2c3cccc4[nH]cc(c34)C[C@H]21.O=C(O)/C=C\C(=O)O | – | 55 | 6.66 | – | 0.21 | 331% | 0.741 nM
CC(C)n1cc2c3c(cccc31)[C@H]1C[C@@H](COC(=O)C3CCCC3)CN(C)[C@@H]1C2.O=C(O)/C=C\C(=O)O | 22.4 nM | 933 | 4.68 | – | – | – | –
CN1C[C@H](COC(=O)C2CC2)C[C@@H]2c3cccc4[nH]cc(c34)C[C@H]21.O=C(O)/C=C\C(=O)O | – | 3 | 7.2 | 7.67 | – | – | –
CC(C)n1cc2c3c(cccc31)[C@H]1C[C@@H](COC(=O)C3CCCCC3)CN(C)[C@@H]1C2.O=C(O)/C=C\C(=O)O | 72.4 nM | 355 | 4.59 | – | – | – | –
CC(C)n1cc2c3c(cccc31)[C@H]1C[C@@H](C)CN(C)[C@@H]1C2.O=C(O)/C=C\C(=O)O | 3.16 nM | 63 | 6.7 | – | – | – | –
CO[C@H]1CC[C@H](C(=O)OCC2=C[C@@H]3c4cccc5[nH]cc(c45)C[C@H]3N(C)C2)CC1.O=C(O)/C=C\C(=O)O | 57.5 nM | 17 | 6 | – | – | – | –
CC(C)n1cc2c3c(cccc31)[C@H]1C[C@@H](COC(=O)C3CCCCCC3)CN(C)[C@@H]1C2.O=C(O)/C=C\C(=O)O | 89.1 nM | 186 | 4.78 | – | – | – | –
CN1C[C@H](COC(=O)C2CCC2)C=C2c3cccc4[nH]cc(c34)C[C@H]21.O=C(O)/C=C\C(=O)O | – | 174 | 5.52 | 7.76 and 7.36 | 0.13 | 185% | 0.741 nM
CN1CC(COC(=O)C2CCCCCC2)=C[C@@H]2c3cccc4[nH]cc(c34)C[C@H]21.O=C(O)/C=C\C(=O)O | 10.7 nM | 832 | 5.05 | – | – | – | –
CC(C)n1cc2c3c(cccc31)C1=C[C@@H](COC(=O)C3CCC3)CN(C)[C@@H]1C2.O=C(O)/C=C\C(=O)O | 6.03 nM | 2950 | 4.75 | – | – | – | –
CN1CC(COC(=O)C2CCCC2)=C[C@@H]2c3cccc4[nH]cc(c34)C[C@H]21.O=C(O)/C=C\C(=O)O | 49 nM | 21 | 5.99 | – | – | – | –
CN1C[C@H](COC(=O)C2CCCCCC2)C=C2c3cccc4[nH]cc(c34)C[C@H]21.O=C(O)/C=C\C(=O)O | – | 95 | 4.73 | 6.71 and 6.35 | 0.18 | 14% | 0.776 nM
CC(C)n1cc2c3c(cccc31)C1=C[C@@H](COC(=O)C3CCCC3)CN(C)[C@@H]1C2.O=C(O)/C=C\C(=O)O | 5.62 nM | 4790 | 4.57 | – | – | – | –

Structure (SMILES) | Kb [1] | Specificity [2] | pA2 [3] | pKp [4] | Intrinsic activity [5] | Relative potency [6] | Kb [7]
CC(C)n1cc2c3c(cccc31)[C@H]1C=C(COC(=O)C3CCCCCC3)CN(C)[C@@H]1C2.O=C(O)/C=C\C(=O)O | 17 nM | > 1860 | < 4.5 | – | – | – | –
CN1C[C@H](COC(=O)C2CCCCC2)C[C@@H]2c3cccc4[nH]cc(c34)C[C@H]21.O=C(O)/C=C\C(=O)O | – | 52 | 5.62 | 7.34 | – | – | –
COC1CCC(C(=O)OCC2=C[C@@H]3c4cccc5[nH]cc(c45)C[C@H]3N(C)C2)CC1.O=C(O)/C=C\C(=O)O (some centres not stated) | 47.9 nM | 12 | 6.32 | – | – | – | –
CN1C[C@H](COC(=O)C2CCC2)C[C@@H]2c3cccc4[nH]cc(c34)C[C@H]21.O=C(O)/C=C\C(=O)O | – | 5 | 6.59 | 7.3 | – | – | –
CN1CC(COC(=O)C2CCCCC2)=C[C@@H]2c3cccc4[nH]cc(c34)C[C@H]21.O=C(O)/C=C\C(=O)O | 39.8 nM | 32 | 5.89 | – | – | – | –
CC(C)n1cc2c3c(cccc31)C1=C[C@@H](COC(=O)C3CC3)CN(C)[C@@H]1C2.O=C(O)/C=C\C(=O)O | 1.82 nM | 4570 | 5.08 | – | – | – | –
CN1C[C@H](COC(=O)C2CCCCCC2)C[C@@H]2c3cccc4[nH]cc(c34)C[C@H]21.O=C(O)/C=C\C(=O)O | – | 174 | 4.86 | 7.1 | – | – | –
CC(C)n1cc2c3c(cccc31)C1=C[C@@H](COC(=O)C3CCCCC3)CN(C)[C@@H]1C2.O=C(O)/C=C\C(=O)O | 12 nM | 1410 | 4.77 | – | – | – | –
CC(C)n1cc2c3c(cccc31)[C@H]1C=C(COC(=O)C3CCCCC3)CN(C)[C@@H]1C2.O=C(O)/C=C\C(=O)O | 15.8 nM | 1410 | 4.65 | – | – | – | –
COC1CCC(C(=O)OCC2=C[C@@H]3c4cccc5c4c(cn5C(C)C)C[C@H]3N(C)C2)CC1.O=C(O)/C=C\C(=O)O (some centres not stated) | 11.5 nM | 1260 | 4.84 | – | – | – | –
CC(C)n1cc2c3c(cccc31)[C@H]1C[C@@H](COC(=O)C3CCC3)CN(C)[C@@H]1C2.O=C(O)/C=C\C(=O)O | 8.71 nM | 2950 | 4.59 | – | – | – | –
CN1C[C@H](CO)C=C2c3cccc4[nH]cc(c34)C[C@H]21 | – | – | – | 6.88 | 0.18 | 74% | 0.794 nM
CC(C)n1cc2c3c(cccc31)[C@H]1C=C(COC(=O)C3CCCC3)CN(C)[C@@H]1C2.O=C(O)/C=C\C(=O)O | 8.91 nM | 1440 | 4.89 | – | – | – | –
CN1CC(COC(=O)C2CCC2)=C[C@@H]2c3cccc4[nH]cc(c34)C[C@H]21.O=C(O)/C=C\C(=O)O | 77.6 nM | 5 | 6.42 | – | – | – | –
CC(C)n1cc2c3c(cccc31)[C@H]1C=C(COC(=O)C3CCC3)CN(C)[C@@H]1C2.O=C(O)/C=C\C(=O)O | 9.33 nM | 2180 | 4.69 | – | – | – | –
